As a reminder, the IC50 is the concentration at which inhibition is half-maximal. A high value points to weaker potency. By MIC is commonly meant the lowest concentration found to suppress growth. High values mean weaker potency, low ones greater potency. One may read the IC90 as the point of the concentration-response curve where the effect stands at 90%. Higher therefore signals a need for much substance.

These results are taken from ChEMBL document CHEMBL2034895, “Antimicrobial metabolites from the Paracel Islands sponge Agelas mauritiana” (J Nat Prod, 2012).

Common to all, as to type: functional, organism-based
One experiment deals with Cryptococcus neoformans. Description: Antifungal activity against Cryptococcus neoformans ATCC 90113 by M27A2 method.
A further experiment concerns Leishmania donovani. The experiment in a line: Antileishmanial activity against Leishmania donovani promastigotes after 72 hrs by alamar blue assay. An outline of the steps: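 L. donovani promastigote culture at 2 × 10^6 cells/mL was exposed to diluted compound in microplate wells and incubated at 26 °C for 72 h. Promastigote growth was read by Alamar blue. Pentamidine and amphotericin B were the reference drugs.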
(Resazurin is reduced to fluorescent resorufin, in cell work by metabolically active cells.)

Experiment [1] has as its system Staphylococcus aureus. Description: Antibacterial activity against Staphylococcus aureus ATCC 29213 by CLSI method.
Experiment [2] concerns Staphylococcus aureus. Description: Antibacterial activity against methicillin-resistant Staphylococcus aureus ATCC 33591 by CLSI method. The method in brief:
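Methicillin-resistant S. aureus ATCC 33591 tested by a modified CLSI (formerly NCCLS) susceptibility method. Ciprofloxacin was included as the control drug in each assay.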

Consider `C=C1CC[C@@H]2C(C)(C)CCC[C@@]2(C)[C@@H]1CC/C(C)=C/C[n+]1cn(C)c2nc[nH]/c(=N\O)c21`, for which, in the experiment on Cryptococcus neoformans, the IC50 was 5.94 µg/mL and the MIC is 10 µg/mL. In the experiment on Leishmania donovani, this compound gave an IC50 of 29.3 µg/mL and a concentration for an effect of 90% (IC90) of 34 µg/mL.

`CC1=CCC[C@@H]2[C@@](C)(CC/C(C)=C/C[n+]3cn(C)c4nc[nH]/c(=N/O)c43)[C@H](C)CC[C@@]12C` [AGELOXIME B]: the IC50 in the experiment with Cryptococcus neoformans was 4.96 µg/mL; in the experiment on Staphylococcus aureus [1] it was 7.21 µg/mL; with Staphylococcus aureus [2], 9.2 µg/mL; in the experiment with Leishmania donovani, 28.5 µg/mL. The MIC came to 10 µg/mL in the experiment on Cryptococcus neoformans, 10 µg/mL in the experiment with Staphylococcus aureus [1] and 20 µg/mL against Staphylococcus aureus [2]. For the same compound, the 90% effect level in the experiment on Leishmania donovani (IC90) was put at 33.2 µg/mL.
